Experimental findings from ChEMBL document CHEMBL5705891, “Small-molecule kinase inhibitors provide insight into Mps1 cell cycle function” (Nat Chem Biol, 2010) are described below.

Calls of active or inactive are those of the source. No cut-off for these calls is given here.

Assay [1] relates to U2OS. Nature of the assay: Reversal of nocodazole-induced mitotic arrest in human U2OS cells assessed as decrease in cyclin B level at 0.3 to 10 uM incubated for 4 hrs by immunoblot analysis. The settings on record: dose 0.3-10 µM. It counts as functional, cell-based. (A western blot detects proteins with antibodies after separation by electrophoresis.)
Assay [2] has as its system U2OS. The assay is described as follows: Induction of multipolar anaphases in thymidine-treated human U2OS cells expressing H2B-GFP and Plk4 overexpression measured for 30 mins by time lapse imaging analysis. Format: functional, cell-based. Put shortly:
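Doxycycline-inducible Plk4 U2OS cells expressing H2B-GFP were blocked with thymidine for 18 hrs and released into doxycycline (2 μg·ml⁻¹) for 10 hrs. A second 18-hr thymidine block followed, then release for 6 hrs before 5 μM inhibitor, with or without Plk4 induction. Cells were imaged by time-lapse at 37°C, 5% CO₂, timed from NEBD, and bipolar versus multipolar anaphases were scored. Values are mean ± SD of 3 independent experiments.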

Assay [3] deals with T1, Insulin-like growth factor 1 receptor (Homo sapiens, UniProt P08069). Nature of the assay: Binding affinity to IGF1R (unknown origin) assessed as dissociation constant by Ambit kinase binding assay.
T1 sequence (P08069 31-736 limits assumed): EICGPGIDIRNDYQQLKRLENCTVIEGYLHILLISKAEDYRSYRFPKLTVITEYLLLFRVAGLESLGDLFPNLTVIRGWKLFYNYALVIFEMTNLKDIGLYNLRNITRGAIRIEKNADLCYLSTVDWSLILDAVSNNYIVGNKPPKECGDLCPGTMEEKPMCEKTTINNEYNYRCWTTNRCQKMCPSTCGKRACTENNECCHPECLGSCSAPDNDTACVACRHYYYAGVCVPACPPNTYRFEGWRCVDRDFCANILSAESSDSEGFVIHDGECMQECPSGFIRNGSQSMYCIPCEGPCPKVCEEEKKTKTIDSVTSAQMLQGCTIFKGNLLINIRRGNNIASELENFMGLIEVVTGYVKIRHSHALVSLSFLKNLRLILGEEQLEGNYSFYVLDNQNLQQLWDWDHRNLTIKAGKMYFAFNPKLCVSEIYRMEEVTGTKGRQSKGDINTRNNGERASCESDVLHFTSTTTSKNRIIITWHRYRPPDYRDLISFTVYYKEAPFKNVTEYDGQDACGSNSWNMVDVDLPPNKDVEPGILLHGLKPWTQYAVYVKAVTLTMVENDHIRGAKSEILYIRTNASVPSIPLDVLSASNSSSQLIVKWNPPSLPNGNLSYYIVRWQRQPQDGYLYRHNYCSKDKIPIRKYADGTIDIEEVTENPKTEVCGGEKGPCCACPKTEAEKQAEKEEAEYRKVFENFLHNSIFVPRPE
T1 sequence (P08069 741-1367 limits assumed): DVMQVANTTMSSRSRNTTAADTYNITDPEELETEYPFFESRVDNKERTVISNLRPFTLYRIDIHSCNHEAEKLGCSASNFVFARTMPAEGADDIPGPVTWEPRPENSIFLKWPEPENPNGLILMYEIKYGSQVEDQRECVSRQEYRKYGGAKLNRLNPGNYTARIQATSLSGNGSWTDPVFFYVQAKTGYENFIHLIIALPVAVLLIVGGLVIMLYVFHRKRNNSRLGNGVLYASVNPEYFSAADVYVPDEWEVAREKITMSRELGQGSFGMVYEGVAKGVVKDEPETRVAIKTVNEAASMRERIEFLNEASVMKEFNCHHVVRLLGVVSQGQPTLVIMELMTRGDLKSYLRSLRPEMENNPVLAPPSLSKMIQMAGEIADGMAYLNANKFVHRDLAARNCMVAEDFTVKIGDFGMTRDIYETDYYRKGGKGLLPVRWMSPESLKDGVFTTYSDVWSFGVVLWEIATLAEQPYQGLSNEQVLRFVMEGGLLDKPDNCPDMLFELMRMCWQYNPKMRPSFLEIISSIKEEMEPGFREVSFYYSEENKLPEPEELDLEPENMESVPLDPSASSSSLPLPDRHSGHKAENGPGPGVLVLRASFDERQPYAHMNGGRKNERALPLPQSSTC
In assay [4] the test system is U2OS. The assay is described as follows: Effect on thymidine-treated human U2OS cell populations after one cell doubling at 10 uM incubated for 4 hrs followed by thymidine release by immunofluorescence imaging analysis. It counts as functional, cell-based.
Assay [5] concerns UTRM10. Nature of the assay: Induction of chromosome mis-segregation in UTRM10 cells (unknown origin) expressing LAP-tagged Mps1 M602Q mutant co-transfected with H2B-EYFP at 10 uM by time-lapse microscopy. Format: functional, cell-based.
For assay [6], the system named is U2OS. Nature of the assay: Induction of chromosome mis-segregation in human U2OS cells expressing histone H2B-GFP at 5 to 10 uM treated for 4 hrs followed by MG132 treatment for 30 to 60 mins and subsequent replacement of medium containing MG132 measured after 30 mins by immunofluoresence analysis. It counts as functional, cell-based. The settings on record: dose 5-10 µM, time 4.5-5 hrs.

The subject of assay [7] is HCT-116. Nature of the assay: Induction of apoptosis in human HCT-116 cells assessed as increase in cleaved PARP level at 5 to 10 uM measured for 24 to 48 hrs in presence of Z-VAD-FMK by immunoblot analysis. Format: functional, cell-based. The settings on record: dose 5-10 µM, time 24-48 hrs.
For assay [8], the system named is HCT-116. The assay is described as follows: Antiproliferative activity against human HCT-116 cells with p53+/+ at 10 uM measured after 96 hrs in presence of Z-VAD-FMK by Syto60 staining based assay. It counts as functional, cell-based.
For assay [9], the target named is Insulin receptor-related protein (Homo sapiens, UniProt P14616). The assay is described as follows: Inhibition of INSRR (unknown origin) assessed as residual enzyme activity at 10 uM by Ambit kinase binding assay relative to control.
Chain of Insulin receptor-related protein (P14616 27-742 limits assumed): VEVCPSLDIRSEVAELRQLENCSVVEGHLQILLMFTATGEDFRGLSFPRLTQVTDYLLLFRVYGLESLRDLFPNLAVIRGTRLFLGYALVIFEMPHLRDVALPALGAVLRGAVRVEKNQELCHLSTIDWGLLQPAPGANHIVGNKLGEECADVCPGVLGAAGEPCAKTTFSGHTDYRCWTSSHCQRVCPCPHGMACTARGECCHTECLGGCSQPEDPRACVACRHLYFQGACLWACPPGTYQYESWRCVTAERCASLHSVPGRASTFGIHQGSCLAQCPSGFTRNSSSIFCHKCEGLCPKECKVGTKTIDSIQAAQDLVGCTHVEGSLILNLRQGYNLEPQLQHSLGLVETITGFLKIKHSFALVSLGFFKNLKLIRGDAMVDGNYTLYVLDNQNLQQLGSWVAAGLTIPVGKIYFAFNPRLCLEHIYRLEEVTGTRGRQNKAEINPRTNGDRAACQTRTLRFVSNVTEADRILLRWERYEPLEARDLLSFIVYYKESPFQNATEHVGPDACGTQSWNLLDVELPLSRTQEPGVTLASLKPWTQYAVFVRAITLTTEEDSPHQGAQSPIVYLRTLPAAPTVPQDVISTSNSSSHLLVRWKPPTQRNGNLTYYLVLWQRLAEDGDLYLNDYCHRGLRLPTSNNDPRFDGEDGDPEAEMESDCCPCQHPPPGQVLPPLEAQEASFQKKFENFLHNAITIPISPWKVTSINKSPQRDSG
Chain of Insulin receptor-related protein (P14616 747-1297 limits assumed): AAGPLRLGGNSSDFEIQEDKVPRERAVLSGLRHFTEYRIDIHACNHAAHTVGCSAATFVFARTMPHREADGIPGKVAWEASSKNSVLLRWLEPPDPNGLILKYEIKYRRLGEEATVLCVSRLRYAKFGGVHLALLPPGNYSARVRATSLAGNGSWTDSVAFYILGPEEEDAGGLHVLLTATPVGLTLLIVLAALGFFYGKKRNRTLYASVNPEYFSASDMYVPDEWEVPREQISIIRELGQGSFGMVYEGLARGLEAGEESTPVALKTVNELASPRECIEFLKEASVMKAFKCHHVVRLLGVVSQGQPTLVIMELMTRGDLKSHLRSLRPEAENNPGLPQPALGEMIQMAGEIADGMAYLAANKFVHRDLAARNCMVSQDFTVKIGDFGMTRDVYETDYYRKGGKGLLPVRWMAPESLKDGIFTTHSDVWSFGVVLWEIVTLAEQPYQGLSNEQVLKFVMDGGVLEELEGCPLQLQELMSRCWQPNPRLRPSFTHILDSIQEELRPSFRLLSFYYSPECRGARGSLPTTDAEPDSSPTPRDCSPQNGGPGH
In assay [10] the target is T1, Insulin-like growth factor 1 receptor. The assay is described as follows: Inhibition of IGF1R (unknown origin) assessed as residual enzyme activity at 10 uM by Ambit kinase binding assay relative to control.
In assay [11] the target is Non-receptor tyrosine-protein kinase TNK1 (Homo sapiens, UniProt Q13470). The assay is described as follows: Binding affinity to TNK1 (unknown origin) assessed as dissociation constant by Ambit kinase binding assay.
In assay [12] the target is Protein-tyrosine kinase 2-beta (Homo sapiens, UniProt Q14289). Nature of the assay: Binding affinity to PYK2 (unknown origin) assessed as dissociation constant by Ambit kinase binding assay.
The test system of assay [13] is UTRM10. Nature of the assay: Effect on centrosome overduplication in hydroxyurea-treated UTRM10 cells (unknown origin) at 10 to 25 uM incubated for 48 hrs by centrin staining based analysis. The settings on record: dose 10-25 µM.
The target of assay [14] is Tyrosine-protein kinase receptor UFO (Homo sapiens) (UniProt P30530). Nature of the assay: Inhibition of AXL (unknown origin) assessed as residual enzyme activity at 10 uM by Ambit kinase binding assay relative to control.
Assay [15] relates to HCT-116. The assay is described as follows: Induction of accumulation of human HCT-116 cells with <2N DNA content at 10 uM incubated for 4 days by FACS analysis. Format: functional, cell-based. The settings on record: time 4.0 day. A digest of the protocol:
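HCT116 cells were treated with 10 μM compound or DMSO vehicle for the indicated times up to 96 h, then DNA content was profiled by flow cytometry.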
On the technique in general: In flow cytometry, cells or beads pass a laser one at a time.

Assay [16] has as its target Dual specificity protein kinase CLK4 (Homo sapiens) (UniProt Q9HAZ1). The assay is described as follows: Inhibition of CLK4 (unknown origin) assessed as residual enzyme activity at 10 uM by Ambit kinase binding assay relative to control.
Assay [17] deals with Serine/threonine-protein kinase TAO3 (Homo sapiens) (UniProt Q9H2K8). The assay is described as follows: Inhibition of TAOK3 (unknown origin) assessed as residual enzyme activity at 10 uM by Ambit kinase binding assay relative to control.
The target of assay [18] is Cyclin-dependent kinase 7 (Homo sapiens) (UniProt P50613). The assay is described as follows: Inhibition of CDK7 (unknown origin) assessed as residual enzyme activity at 10 uM by Ambit kinase binding assay relative to control.
For assay [19], the target named is Death-associated protein kinase 1 (Homo sapiens) (UniProt P53355). Nature of the assay: Inhibition of DAPK1 (unknown origin) assessed as residual enzyme activity at 10 uM by Ambit kinase binding assay relative to control.
In assay [20] the target is Death-associated protein kinase 2 (Homo sapiens) (UniProt Q9UIK4). The assay is described as follows: Inhibition of DAPK2 (unknown origin) assessed as residual enzyme activity at 10 uM by Ambit kinase binding assay relative to control.
Assay [21] deals with Inhibitor of nuclear factor kappa-B kinase subunit alpha (Homo sapiens) (UniProt O15111). Nature of the assay: Inhibition of IKK-alpha (unknown origin) assessed as residual enzyme activity at 10 uM by Ambit kinase binding assay relative to control.
Assay [22] concerns the target Ribosomal protein S6 kinase alpha-1 (Homo sapiens) (UniProt Q15418). The assay is described as follows: Inhibition of RPS6KA1 kinase domain 2 (unknown origin) assessed as residual enzyme activity at 10 uM by Ambit kinase binding assay relative to control.
Assay [23] has as its target Serine/threonine-protein kinase 25 (Homo sapiens) (UniProt O00506). Nature of the assay: Inhibition of YSK1 (unknown origin) assessed as residual enzyme activity at 10 uM by Ambit kinase binding assay relative to control.
Assay [24] deals with Serine/threonine-protein kinase pim-3 (Homo sapiens) (UniProt Q86V86). The assay is described as follows: Inhibition of PIM3 (unknown origin) assessed as residual enzyme activity at 10 uM by Ambit kinase binding assay relative to control.
In assay [25] the target is Ankyrin repeat and protein kinase domain-containing protein 1 (Homo sapiens) (UniProt Q8NFD2). Nature of the assay: Inhibition of ANKK1 (unknown origin) assessed as residual enzyme activity at 10 uM by Ambit kinase binding assay relative to control.
Assay [26] addresses SRSF protein kinase 3 (Homo sapiens) (UniProt Q9UPE1). The assay is described as follows: Inhibition of SRPK3 (unknown origin) assessed as residual enzyme activity at 10 uM by Ambit kinase binding assay relative to control.
Assay [27] addresses Aurora kinase C (Homo sapiens) (UniProt Q9UQB9). Nature of the assay: Inhibition of AURKC (unknown origin) assessed as residual enzyme activity at 10 uM by Ambit kinase binding assay relative to control.
The target of assay [28] is Tyrosine-protein kinase Blk (Homo sapiens) (UniProt P51451). The assay is described as follows: Inhibition of BLK (unknown origin) assessed as residual enzyme activity at 10 uM by Ambit kinase binding assay relative to control.
In assay [29] the target is AP2-associated protein kinase 1 (Homo sapiens) (UniProt Q2M2I8). Nature of the assay: Inhibition of AAK1 (unknown origin) assessed as residual enzyme activity at 10 uM by Ambit kinase binding assay relative to control.

Chain of Dual specificity protein kinase CLK4 (Homo sapiens) (Q9HAZ1 whole entry, looked up): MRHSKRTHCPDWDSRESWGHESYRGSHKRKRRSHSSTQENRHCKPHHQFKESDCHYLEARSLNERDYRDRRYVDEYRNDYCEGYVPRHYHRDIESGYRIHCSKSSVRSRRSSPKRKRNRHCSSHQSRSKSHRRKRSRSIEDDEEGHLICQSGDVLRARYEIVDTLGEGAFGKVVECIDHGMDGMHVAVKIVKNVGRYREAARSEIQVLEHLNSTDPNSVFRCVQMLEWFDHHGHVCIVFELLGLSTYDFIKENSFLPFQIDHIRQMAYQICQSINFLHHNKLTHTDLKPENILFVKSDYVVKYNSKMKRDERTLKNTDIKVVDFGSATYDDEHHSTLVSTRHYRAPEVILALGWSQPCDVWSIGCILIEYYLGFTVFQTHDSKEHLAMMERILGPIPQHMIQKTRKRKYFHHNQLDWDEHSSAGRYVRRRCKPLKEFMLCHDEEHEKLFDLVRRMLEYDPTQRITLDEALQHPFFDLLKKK
Chain of Serine/threonine-protein kinase 25 (Homo sapiens) (O00506 whole entry, looked up): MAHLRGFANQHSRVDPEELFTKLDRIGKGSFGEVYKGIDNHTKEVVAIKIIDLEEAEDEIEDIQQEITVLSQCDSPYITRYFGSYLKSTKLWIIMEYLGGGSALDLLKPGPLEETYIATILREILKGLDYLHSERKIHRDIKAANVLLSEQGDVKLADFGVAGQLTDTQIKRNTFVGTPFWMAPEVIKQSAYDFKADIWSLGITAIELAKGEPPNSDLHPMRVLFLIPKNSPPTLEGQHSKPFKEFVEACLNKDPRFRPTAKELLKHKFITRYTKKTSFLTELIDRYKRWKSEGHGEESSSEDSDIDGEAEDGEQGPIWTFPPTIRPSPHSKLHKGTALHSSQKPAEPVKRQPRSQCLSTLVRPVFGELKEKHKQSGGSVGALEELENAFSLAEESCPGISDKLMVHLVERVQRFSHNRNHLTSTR
Chain of Aurora kinase C (Homo sapiens) (Q9UQB9 whole entry): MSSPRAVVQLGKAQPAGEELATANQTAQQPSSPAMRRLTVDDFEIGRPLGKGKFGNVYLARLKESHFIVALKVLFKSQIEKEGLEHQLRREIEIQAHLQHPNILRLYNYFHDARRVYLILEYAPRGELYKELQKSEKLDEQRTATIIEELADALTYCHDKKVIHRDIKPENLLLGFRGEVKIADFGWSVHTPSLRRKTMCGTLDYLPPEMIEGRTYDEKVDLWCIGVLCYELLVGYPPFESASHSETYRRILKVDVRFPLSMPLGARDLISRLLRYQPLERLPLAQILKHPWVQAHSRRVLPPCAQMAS
Chain of SRSF protein kinase 3 (Homo sapiens) (Q9UPE1 whole entry): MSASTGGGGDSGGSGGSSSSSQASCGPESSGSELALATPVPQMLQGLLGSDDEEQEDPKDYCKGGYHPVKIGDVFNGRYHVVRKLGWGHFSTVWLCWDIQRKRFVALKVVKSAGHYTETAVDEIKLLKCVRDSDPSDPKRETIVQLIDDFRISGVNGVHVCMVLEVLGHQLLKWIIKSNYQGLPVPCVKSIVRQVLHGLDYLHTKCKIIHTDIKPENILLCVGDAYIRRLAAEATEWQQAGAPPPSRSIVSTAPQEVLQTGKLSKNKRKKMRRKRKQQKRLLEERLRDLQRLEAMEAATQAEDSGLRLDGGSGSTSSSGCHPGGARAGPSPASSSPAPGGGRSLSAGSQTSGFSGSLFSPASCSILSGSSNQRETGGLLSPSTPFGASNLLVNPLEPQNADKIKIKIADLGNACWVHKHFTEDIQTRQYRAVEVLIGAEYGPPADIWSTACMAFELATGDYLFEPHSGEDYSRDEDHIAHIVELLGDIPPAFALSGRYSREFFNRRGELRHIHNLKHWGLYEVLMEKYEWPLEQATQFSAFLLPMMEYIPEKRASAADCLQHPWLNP

Turning to `COc1cc(N2CCC(O)CC2)ccc1Nc1cc(Nc2ccccc2S(=O)(=O)C(C)C)c2cc[nH]c2n1`, the outcome in assay [1], in assay [2], in assay [6], in assay [8] and in [15] was Active. Further, the values for the dissociation constant (Kd) in [3], in assay [11] and in assay [12] were 750 nM, 2600 nM and 280 nM, respectively. Besides, the result in assay [4], in assay [5], in assay [7] and in [13] was inactive. Moreover, the Activity came to 2% in assay [9], 0.9% in assay [10], 19% in assay [14] and 18% in assay [16].
Consider `O=C1c2ccccc2-c2n[nH]c3cccc1c23`, for which the Activity was found to be 22% in assay [17]; 26% in assay [18]; 1.4% in [19]; 4.1% in assay [20]; 0.1% in assay [21]; 3.8% in assay [22]. The Activity in assay [23] stood at 28%; in assay [24], 14%; in assay [25], 0.95%; in assay [26], 32%; in [27], 23%; in assay [28], 12%. The Activity in assay [29] stood at 2.6%.
